Laboratory results: ChEMBL document CHEMBL1154674, “Synthesis and evaluation of three 18F-labeled aminophenylbenzothiazoles as amyloid imaging agents” (J Med Chem, 2009)

Target: Amyloid-beta precursor protein (Homo sapiens, UniProt P05067)
Assay: Displacement of [125I]IMPY from beta-amyloid plaques in Alzheimer's disease patient brain homogenate
Assay type: tissue-based
Procedure, shortened: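 Test compound was added at 10^-5–10^-10 M, serially diluted in PBS containing 0.1% BSA. Nonspecific binding was defined with 600 nM unlabeled IMPY. Incubation was 37 °C for 2 h, followed by GF/B vacuum filtration, PBS washes and γ counting. Ki came from nonlinear regression.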

Chain of Amyloid-beta precursor protein (P05067 whole entry): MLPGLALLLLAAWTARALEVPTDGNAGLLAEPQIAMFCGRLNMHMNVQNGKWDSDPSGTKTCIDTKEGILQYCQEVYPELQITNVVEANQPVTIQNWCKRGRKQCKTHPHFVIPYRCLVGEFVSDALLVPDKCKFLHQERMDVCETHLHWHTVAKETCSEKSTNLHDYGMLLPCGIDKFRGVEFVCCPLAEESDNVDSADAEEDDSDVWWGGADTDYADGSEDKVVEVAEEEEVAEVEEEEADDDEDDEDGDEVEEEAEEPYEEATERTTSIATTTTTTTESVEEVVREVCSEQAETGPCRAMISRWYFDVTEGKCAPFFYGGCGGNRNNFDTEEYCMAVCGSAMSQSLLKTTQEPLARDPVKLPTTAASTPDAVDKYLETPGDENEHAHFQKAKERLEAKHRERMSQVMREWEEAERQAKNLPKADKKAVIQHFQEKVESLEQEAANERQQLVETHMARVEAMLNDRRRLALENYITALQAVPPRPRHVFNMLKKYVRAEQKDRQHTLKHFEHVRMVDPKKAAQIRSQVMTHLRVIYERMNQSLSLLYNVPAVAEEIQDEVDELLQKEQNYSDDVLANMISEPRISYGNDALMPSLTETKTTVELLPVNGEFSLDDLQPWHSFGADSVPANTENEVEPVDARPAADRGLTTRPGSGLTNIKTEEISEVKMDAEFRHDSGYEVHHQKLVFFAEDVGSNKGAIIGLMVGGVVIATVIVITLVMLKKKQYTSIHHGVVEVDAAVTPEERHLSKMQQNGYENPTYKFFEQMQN

Ki: 10 nM
SMILES: Nc1ccc2nc(-c3ccc(F)cc3)sc2c1
